According to ChEMBL document CHEMBL1949497, “Synthesis and antihormonal properties of novel 11β-benzoxazole-substituted steroids” (Bioorg Med Chem Lett, 2012):

Experiments:
Glucocorticoid receptor = biological target: T1, Glucocorticoid receptor (Homo sapiens, UniProt P04150); test: Antagonist activity at glucocorticoid receptor in human A549 cells assessed as inhibition of dexamethasone-induced transcription at GRE after 24 hrs by luciferase reporter gene assay; assay type: functional, cell-based
T1 sequence (P04150 whole entry): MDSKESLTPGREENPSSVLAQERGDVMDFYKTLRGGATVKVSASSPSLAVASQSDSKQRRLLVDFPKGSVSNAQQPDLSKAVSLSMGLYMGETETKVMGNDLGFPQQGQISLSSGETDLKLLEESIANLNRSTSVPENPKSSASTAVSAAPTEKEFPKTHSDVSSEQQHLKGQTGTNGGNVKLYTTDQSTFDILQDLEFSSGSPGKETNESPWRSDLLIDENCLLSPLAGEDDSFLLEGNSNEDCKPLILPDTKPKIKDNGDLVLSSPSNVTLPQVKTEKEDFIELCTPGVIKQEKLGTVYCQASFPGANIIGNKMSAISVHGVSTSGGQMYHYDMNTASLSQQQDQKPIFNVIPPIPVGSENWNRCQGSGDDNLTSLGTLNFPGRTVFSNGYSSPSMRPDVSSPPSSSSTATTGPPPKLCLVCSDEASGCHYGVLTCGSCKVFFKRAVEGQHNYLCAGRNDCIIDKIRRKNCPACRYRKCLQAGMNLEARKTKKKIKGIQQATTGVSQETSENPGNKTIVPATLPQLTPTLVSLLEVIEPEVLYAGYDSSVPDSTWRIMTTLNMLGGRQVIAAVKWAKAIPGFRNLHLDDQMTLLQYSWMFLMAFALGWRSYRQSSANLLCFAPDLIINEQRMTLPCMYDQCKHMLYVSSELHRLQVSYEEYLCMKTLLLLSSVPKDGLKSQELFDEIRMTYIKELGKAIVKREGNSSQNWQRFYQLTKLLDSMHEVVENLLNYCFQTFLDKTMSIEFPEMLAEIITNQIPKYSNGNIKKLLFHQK

Progesterone receptor = biological target: T2, Progesterone receptor (Homo sapiens, UniProt P06401); test: Antagonist activity at progesterone receptor in human T47D cells assessed as inhibition of progesterone-induced alkaline phosphatase activity after 24 hrs by luminescence based assay; assay type: functional, cell-based
T2 sequence (P06401 whole entry): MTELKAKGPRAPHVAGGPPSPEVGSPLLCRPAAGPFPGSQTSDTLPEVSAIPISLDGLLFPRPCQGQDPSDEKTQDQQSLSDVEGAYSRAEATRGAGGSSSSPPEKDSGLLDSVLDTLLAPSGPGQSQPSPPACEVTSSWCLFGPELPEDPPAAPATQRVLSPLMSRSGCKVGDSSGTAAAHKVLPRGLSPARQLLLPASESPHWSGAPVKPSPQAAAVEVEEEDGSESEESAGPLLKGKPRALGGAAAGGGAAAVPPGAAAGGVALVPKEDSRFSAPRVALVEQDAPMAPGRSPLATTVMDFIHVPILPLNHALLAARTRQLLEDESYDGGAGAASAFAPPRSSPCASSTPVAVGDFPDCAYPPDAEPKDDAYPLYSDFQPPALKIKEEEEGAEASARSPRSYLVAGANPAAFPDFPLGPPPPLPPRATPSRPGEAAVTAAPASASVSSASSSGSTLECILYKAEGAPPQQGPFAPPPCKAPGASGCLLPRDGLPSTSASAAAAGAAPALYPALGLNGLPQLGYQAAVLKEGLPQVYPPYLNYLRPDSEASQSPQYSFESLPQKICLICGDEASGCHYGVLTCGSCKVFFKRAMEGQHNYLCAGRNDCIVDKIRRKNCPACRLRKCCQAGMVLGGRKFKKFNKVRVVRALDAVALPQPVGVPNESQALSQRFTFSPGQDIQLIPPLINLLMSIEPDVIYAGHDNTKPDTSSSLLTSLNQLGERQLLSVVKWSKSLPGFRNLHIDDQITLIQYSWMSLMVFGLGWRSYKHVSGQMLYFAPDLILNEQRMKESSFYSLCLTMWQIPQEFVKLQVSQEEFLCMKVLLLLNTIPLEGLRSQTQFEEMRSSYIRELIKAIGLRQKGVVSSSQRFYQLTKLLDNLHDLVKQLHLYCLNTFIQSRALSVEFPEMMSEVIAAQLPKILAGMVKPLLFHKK

T47D = test: Selectivity ratio of IC50 for progesterone receptor in human T47D cells to IC50 for glucocorticoid receptor in human A549 cells; assay type: cell-based
Summary of the method: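 Ratio calculated by dividing the IC50 from the T47D alkaline phosphatase assay by the IC50 from the A549 cell-based functional assay, with both measured in this work. It serves as an index of how well PR and GR antagonism are separated. Mifepristone was run alongside as the reference compound.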

Compound | IC50 (Glucocorticoid receptor) [nM] | IC50 (Progesterone receptor) [nM] | Ratio IC50 (T47D)
CC#C[C@]1(O)CC[C@H]2[C@@H]3CCC4=CC(=O)CCC4=C3[C@@H](c3ccc4oc(C)nc4c3)C[C@@]21C | 23 | 35 | 1.5
CC#C[C@]1(O)CC[C@H]2[C@@H]3CCC4=CC(=O)CCC4=C3[C@@H](c3ccc(N(C)C)cc3)C[C@@]21C | – | – | 0.9
CC#C[C@]1(O)CC[C@H]2[C@@H]3CCC4=CC(=O)CCC4=C3[C@@H](c3ccc4oc(C(F)(F)F)nc4c3)C[C@@]21C | 61 | 85 | 1.4
CC#C[C@]1(O)CC[C@H]2[C@@H]3CCC4=CC(=O)CCC4=C3[C@@H](c3ccc4oc(CC)nc4c3)C[C@@]21C | 13 | 65 | 5

Continued, in another order:

IC50 (Glucocorticoid receptor) [nM] | IC50 (Progesterone receptor) [nM] | Compound | Ratio IC50 (T47D)
60 | 41 | CC#C[C@]1(NC=O)CC[C@H]2[C@@H]3CCC4=CC(=O)CCC4=C3[C@@H](c3ccc4ocnc4c3)C[C@@]21C | 0.7
142 | 46 | CC#C[C@]1(NC=O)CC[C@H]2[C@@H]3CCC4=CC(=O)CCC4=C3[C@@H](c3ccc4oc(C(F)(F)F)nc4c3)C[C@@]21C | 0.3
45 | 101 | CC#C[C@]1(O)CC[C@H]2[C@@H]3CCC4=CC(=O)CCC4=C3[C@@H](c3ccc4ocnc4c3)C[C@@]21C | 2.2
